# Results pooled from the literature.
SMILES,cell line,assay,test system,conditions,quantity,result
CC1c2cc(c(O)c(O)c2O)C(C)c2cc(c(O)c(O)c2O)C(C)c2cc(c(O)c(O)c2O)C(C)c2cc1c(O)c(O)c2O (stereo not drawn),HEK293,"cell growth or viability, ATP luminescence",,24 h,CC50,102 µM
Cn1cnc2c1c(=O)n(CC(=O)Nc1c(Cl)cccc1Cl)c(=O)n2C,NCI-H1975,"cell growth or viability, MTT",,6.3 µg,viability,56.1%
O=C(Sc1cccccc1=O)c1ccccc1C(F)(F)F,HepDES19,"cell growth or viability, MTS",,72 h,CC50,8.6 µM
CN1CCC(NCc2cccc(-c3ccc(S(=O)(=O)NCc4ccccc4)cc3)c2)CC1,HEK293,"cell growth or viability, MTT",,24 h,CC50,32.3 µM
COc1ccc2cc3[n+](cc2c1OC)CCc1cc2c(cc1-3)OCO2,MDCK-MDR1,,Caco-2,"10 µg/mL, 4 h",Papp A→B,0.39 ×10⁻⁶ cm/s
Cc1ccc2c(=O)n(-c3ccc(F)cc3)c(CCN3C(=O)c4cccc(OC(C)C)c4C3=O)nc2c1,MDCK-MDR1,,Caco-2,"1 µM, 90 min, pH 7.4",Papp A→B,30 ×10⁻⁶ cm/s
CCS(=O)(=O)Nc1cccc(-c2cn(C)c(=O)c3ccccc23)c1,MDCK-MDR1,,Caco-2,,Papp,15 ×10⁻⁶ cm/s
CC(C)Cn1c(=O)n(C)c(=O)c2c(-c3cncn3C)n(Cc3cccc4ccccc34)nc21,HEK293,"cell growth or viability, MTT",,24 h,CC50,> 200 µM
O=c1cccccc1SSc1cccccc1=O,HepDES19,"cell growth or viability, MTS",,72 h,CC50,9.6 µM
COC(=O)c1ccccc1-c1c2ccc(=N)cc-2oc2cc(N)ccc12,MDR1,,MDCK-MDR1,"5 µM, 2 h, pH 7.4",efflux ratio,4.92
CC1c2cc(c(O)cc2O)C(C)c2cc(c(O)cc2O)C(C)c2cc(c(O)cc2O)C(C)c2cc1c(O)cc2O (stereo not drawn),HEK293,"cell growth or viability, MTT",,24 h,CC50,14.9 µM
O=C(O)/C=C/C=C/c1cccc(Oc2cc(Cl)cc(Cl)c2)c1,HEK293,"cell growth or viability, MTT",,24 h,CC50,> 200 µM
CCS(=O)(=O)Nc1ccc(OCCOCCOCCOCCOc2ccc(NS(=O)(=O)CC)cc2-c2cn(C)c(=O)c3ccccc23)c(-c2cn(C)c(=O)c3ccccc23)c1,MDCK-MDR1,,Caco-2,,Papp,0.13 ×10⁻⁶ cm/s
O=C(Sc1cccccc1=O)c1ccc(C(F)(F)F)cc1,HepDES19,"cell growth or viability, MTS",,72 h,CC50,56.1 µM
Cc1ccc2c(c1C)NC(=O)[C@]21NN=C(c2ccccc2)S1,HEK293,"cell growth or viability, MTT",,24 h,CC50,100 µM
